The list is not random: actives were taken first. Their share in the collection is about 1.3%.
G6PDH CS: inhibits Leuconostoc G6PDH, flagging false hits in G6PDH-based assays; Purified L. mesenteroides G6PDH, diaphorase/resazurin coupled fluorescence, 45 min; inhibition, % at 5 µM; 200,000 compounds, 0.12% hits; in the data active means inhibition above about 50%
Diaphorase act: counter-screen for diaphorase-based assays: diaphorase activators and chemical reducers; 190,000 compounds, 0.005% hits; Diaphorase/resazurin coupled assay, resorufin fluorescence, 16 min; active compounds read high; 1 = vehicle wells, 0 = NADH-free wells; activation factor at 20 µM;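 active means diaphorase activity raised at least twofold by the compound at 20 µM; inactive means activation factor below 2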
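Assay system: bacterial diaphorase enzyme (C. kluyveri) / Input: enzyme 0.07 U/mL final / Medium: 50 mM HEPES pH 7.4 with 4.542 mM MgCl2, 0.005% Tween 20 / Doses: single compound dose of 20 µM, 1% DMSO final / Incubation: 16 min enzyme reaction, ambient temperature / Signal: fluorescence, excitation 544 nm and emission 590 nm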
Diaphorase inh: inhibits diaphorase or chemically oxidizes, flagging diaphorase assay artifacts. 190,000 compounds, 0.69% hits. inhibition, % at 20 µM. diaphorase resazurin-to-resorufin fluorescence, NADH, 16 min; bacterial (C. kluyveri) enzyme, not human;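 active means primary screen inhibition at 20 µM above a set limit, cut at about 50% in these data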;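 further: plate controls were DMSO with full reaction for no effect and wells lacking NADH for full effect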
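Assay system: diaphorase enzyme from Clostridium kluyveri. Quantity: enzyme working solution with 0.14 U/mL diaphorase. Schedule: reaction incubation of 16 min at room temperature. Technique: resorufin fluorescence, excitation 544 nm, emission 590 nm. Controls: No-NADH positive control and DMSO neutral control.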
PfGluPho inh: PfG6PD (Plasmodium falciparum) enzyme inhibition | PfGluPho enzyme, NADPH resazurin-diaphorase fluorescence | inhibition, % at 20 µM | 350,000 compounds, 0.78% hits;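 active means inhibition reaching at least a set limit at 20 µM in the primary screen, cut at about 59% in these data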;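 further: 0% = DMSO wells with substrate and 100% = DMSO wells lacking glucose-6-phosphate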
HKDC1 inh: inhibitors of human hexokinase HKDC1; AID 493160; inhibition, % at 20 µM; 340,000 compounds, 0.16% hits; recombinant HKDC1, G6PDH/diaphorase resazurin coupled fluorescence; Q2TB90;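 active means inhibition above about 35% when tested at 20 µM, limit read from the data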;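 further: plate controls were DMSO wells with enzyme for no effect and DMSO wells lacking enzyme for full effect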
Target sequence (Q2TB90 whole entry, looked up): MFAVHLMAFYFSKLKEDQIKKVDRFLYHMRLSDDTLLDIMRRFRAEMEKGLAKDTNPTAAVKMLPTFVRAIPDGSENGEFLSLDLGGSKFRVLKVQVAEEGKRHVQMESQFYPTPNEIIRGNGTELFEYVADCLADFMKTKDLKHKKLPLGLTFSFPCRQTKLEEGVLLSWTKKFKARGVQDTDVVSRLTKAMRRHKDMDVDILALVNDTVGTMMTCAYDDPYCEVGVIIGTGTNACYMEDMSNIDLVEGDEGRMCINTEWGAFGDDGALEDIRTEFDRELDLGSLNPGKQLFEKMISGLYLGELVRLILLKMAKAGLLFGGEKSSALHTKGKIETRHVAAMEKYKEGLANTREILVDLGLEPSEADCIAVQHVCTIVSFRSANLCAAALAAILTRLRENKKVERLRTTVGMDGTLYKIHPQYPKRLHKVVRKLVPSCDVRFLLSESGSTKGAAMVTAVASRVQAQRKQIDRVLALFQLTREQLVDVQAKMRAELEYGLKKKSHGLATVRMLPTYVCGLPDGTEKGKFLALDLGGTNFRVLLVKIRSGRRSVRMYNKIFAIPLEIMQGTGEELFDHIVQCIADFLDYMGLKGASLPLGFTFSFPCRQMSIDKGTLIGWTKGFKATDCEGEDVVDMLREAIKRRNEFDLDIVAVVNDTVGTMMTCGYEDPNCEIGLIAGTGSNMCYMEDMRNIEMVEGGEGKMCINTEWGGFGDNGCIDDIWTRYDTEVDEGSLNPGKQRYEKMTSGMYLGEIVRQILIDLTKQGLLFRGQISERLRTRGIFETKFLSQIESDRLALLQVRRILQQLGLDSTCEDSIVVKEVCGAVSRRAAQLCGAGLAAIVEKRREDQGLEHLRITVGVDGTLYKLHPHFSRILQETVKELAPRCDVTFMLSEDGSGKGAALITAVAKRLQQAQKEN
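Test system: HK5 enzyme. Quantity: 5 µg/mL HK5 final. Reagent: glucose and ATP substrates. Schedule: 90 min reaction incubation at room temperature, dark. Technique: resazurin-to-resorufin fluorescence via G6PDH and diaphorase coupling, 525/613 nm. Control set: DMSO wells with and without enzyme mix.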
* marks the source's active call; other numbers are inactive results; . = no result shown.

SMILES	G6PDH CS	Diaphorase act	Diaphorase inh	PfGluPho inh	HKDC1 inh
COc1ccc(OC)c(CCNC(=O)Cn2sc3nc(C)cc(C)c3c2=O)c1	-2	0.9	6	.	.
CC(=O)Nc1ccc(C=NNc2ccc(S(=O)(=O)Nc3ccccc3C(=O)O)cc2[N+](=O)[O-])cc1	.	.	.	-26	2
COc1ccccc1C(=O)COC(=O)C1CCN(S(=O)(=O)c2ccccc2)CC1	.	.	.	1	.
Oc1ccc(N=Cc2ccc(-c3cccs3)s2)cc1	26	0.7	31	72*	15
COc1cc(NC(=O)c2cc3ccccc3cc2O)c(OC)cc1Cl	.	.	.	48	0
Cc1cccc(NC(=O)CCC(=O)OCC(=O)c2ccc(Oc3ccc([N+](=O)[O-])cc3)cc2)c1	-2	0.3	67*	-1	5
Cc1ccc(CCNC(=O)C2CCC(=O)N2CCc2ccccc2)cc1 (centres undefined)	.	.	.	9	0
c1ccc(C[n+]2csc3ccccc32)cc1	2	0.8	20	62*	-5
CCCn1c(S(=O)(=O)O)nc2ccccc21	.	.	.	6	-7
Cc1ccccc1N=Cc1cccc(O)c1O	52*	0.2	83*	47	-2
NC(=S)N=Nc1c(O)[nH]c2ccc(F)cc12	6	0.9	14	-10	9
Cc1ccc2nc(N3CCN(c4ccccc4F)CC3)c(C=O)c(=O)n2c1	18	0.5	53*	0	3
COc1ccccc1N1CCN(C(=O)C(C)N(c2ccc(C)c(C)c2)S(C)(=O)=O)CC1 (centres undefined)	2	0.8	16	12	-2
Cc1oc2c(c1C(=O)N1CCC(C)CC1)C(=O)c1ccccc1C2=O	56*	0.8	18	-8	12
CCOc1cc(/C=C2\N=C(SC)SC2=O)cc([N+](=O)[O-])c1OC(C)=O	6	0.2	81*	3	13
O=P(Cc1cccc[n+]1[O-])(c1ccccc1)c1ccccc1	9	1.2	-18	11	4
COc1cccc(/C=N/NC(=O)c2c(-c3ccccc3)noc2C)c1OC	.	.	.	-1	-3
CCOC(=O)N1CCN(C2=Nc3cccc4cccc2c34)CC1	58*	0.7	34	17	6
CCCc1ccc(C2=Nn3c(nnc3C(C)C)SC2)cc1	.	.	.	60*	-7
COc1cc(NC(=S)N2CCC(C(N)=O)CC2)c(OC)cc1Cl	-2	0.5	55*	7	-1
Cc1cc(-c2n[nH]c(=S)n2/N=C/c2cccc(O)c2)n[nH]1	.	.	.	20	-4
Nc1[nH]n2c(=O)cc(-c3ccccc3)nc2c1N=Nc1ccccc1	5	0.3	67*	-15	-15
CCOC(=O)C1CCN(S(=O)(=O)Cc2ccccc2)CC1	51*	1.1	-15	-10	4
Cc1ccc2nc(SCC(=O)c3ccc4c(c3)OCO4)[nH]c2c1	1	1	3	56	19
COCCNCCOc1ccccc1-c1ccccc1	-4	1	4	-1	-1
SMILES	G6PDH CS	Diaphorase act	Diaphorase inh	PfGluPho inh	HKDC1 inh
Fc1ccccc1NC(=S)Nc1cccc2cnccc12	30	0.5	49	58	8
Cn1cc(SCC(=O)NCc2ccc(F)cc2)c2ccccc21	8	0.8	16	-2	-5
Cc1cccc(OCC(=O)N/N=C/c2ccc(N(C)C)cc2)c1	10	0.4	55*	0	1
Cc1ccc(-c2ccc(/C=C/C(=O)c3ccccc3)o2)cc1	-7	0.8	19	11	-11
Cc1cc(C)c2c(c1)c1nnc(SCCN3CCOCC3)nc1n2C	.	.	.	34	9
Cc1cccc(C(=O)NC(=S)Nc2ccccc2C(F)(F)F)c1	-10	0.8	16	29	-6
CCCSc1cc(NCCOC(=O)CCC)c([N+](=O)[O-])c2nonc12	-12	0.5	51*	36	7
N#CC1=C(N)Oc2n[nH]c(-c3cccs3)c2C1c1ccsc1 (centres undefined)	5	0.4	60*	-11	8
COc1cc(-c2nnc(SCC(=O)Nc3cc(C)on3)n2C)cc(OC)c1O	3	0.9	13	12	-4
COc1cc(C(=O)NC(CCSC)C(=O)Nc2ccc(N3CCOCC3)cc2)cc(OC)c1OC (centres undefined)	.	.	.	-1	.
COc1ccc(/C=N/n2c(-c3cccs3)n[nH]c2=S)cc1	0	0.4	64*	12	4
O=C1CSC(=S)N1/N=C/c1ccc(O)c(O)c1O	.	.	.	79*	21
Cc1cc(NC(=O)CCC(=O)N(CC(=O)NC2CCCC2)Cc2ccc3c(c2)OCO3)no1	11	0.9	15	8	-11
COc1ccc(O)c(C2=Nc3ccccc3N=C(c3cccs3)C2)c1	5	0.9	12	-9	-8
CC1CCCC2(C1)NC(=S)N(c1ccccc1)N2 (centres undefined)	6	1	3	3	-5
CCOc1cc(C(=O)N2CCC(CC3CC(c4ccc(Cl)cc4)=NO3)(C(=O)NCC3CCCCC3)CC2)cc(OCC)c1OCC (centres undefined)	.	.	.	8	-10
C#CCOc1nc(C)cc(C)c1S(=O)(=O)c1ccccc1C	4	1	1	16	-5
O=c1c2ccccc2sn1-c1ccc(F)cc1	.	.	.	113*	3
CCOC(=O)c1c(C)nc2sc3c(=O)n(-c4ccc(OC)cc4)cnc3c2c1-c1ccc(OC)cc1	26	1	4	-26	-7
Cc1ccc(Nc2nnns2)cc1C	-6	0.8	20	59*	1
CCOC(=O)C1CCN(C(=O)c2c(C)oc3c2C(=O)c2ccccc2C3=O)CC1	60*	0.9	11	31	11
O=C(Nc1nnc(S(=O)(=O)N2CCOCC2)s1)c1cccc(F)c1	.	.	.	51	-6
CC1=Nc2nc(N3CCCCC3)c(C#N)c3c4c(nc(c23)N1)N(c1ccc(C(C)C)cc1)C(=O)C4	12	0.2	81*	-8	-4
COc1ccc(Nc2nc3[nH]c(=O)cc(O)c3s2)cc1	20	0.3	69*	42	3
COC(=O)c1ccc(COc2ccc(C3C4=C(CCCC4=O)Nc4onc(C)c43)cc2)cc1 (centres undefined)	-26	0.8	16	-7	-3
COC(=O)C1=C(C)NC(C)=C(C(=O)OC)C1c1ccccc1[N+](=O)[O-]	25	0.6	45	75*	-6
CC(=O)NC1=C(N(C)C2CCS(=O)(=O)C2)C(=O)c2ccccc2C1=O (centres undefined)	47	0.4	62*	97*	39*

Bioassay records: PubChem, Sanford-Burnham Center for Chemical Genomics
